Test results as given in ChEMBL document CHEMBL1629528 (J Med Chem, 2010).
The source made the active and inactive calls. No cut-off for these calls is given here.

Legend:
[1] = target: T1, 5-hydroxytryptamine receptor 1A (Homo sapiens) (UniProt P08908); experiment: Inverse agonist activity at human recombinant 5-HT1A receptor expressed in HEK293 cells by [S35]GTPgammaS binding assay; type: functional, cell-based
T1 sequence (whole entry): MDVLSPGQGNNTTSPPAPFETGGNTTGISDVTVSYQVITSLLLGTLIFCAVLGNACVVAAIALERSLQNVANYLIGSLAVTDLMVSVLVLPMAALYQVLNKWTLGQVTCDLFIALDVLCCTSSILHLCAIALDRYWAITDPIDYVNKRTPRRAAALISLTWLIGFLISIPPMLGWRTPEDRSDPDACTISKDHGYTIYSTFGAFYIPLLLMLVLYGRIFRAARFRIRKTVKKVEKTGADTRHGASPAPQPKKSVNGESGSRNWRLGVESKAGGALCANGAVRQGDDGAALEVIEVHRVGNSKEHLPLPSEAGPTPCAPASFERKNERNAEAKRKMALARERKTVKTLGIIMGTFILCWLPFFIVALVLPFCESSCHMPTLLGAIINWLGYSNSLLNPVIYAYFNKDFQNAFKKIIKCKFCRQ
In short: (§1)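 [35S]-GTPγS binding in membranes from 10^6 cells (HEK293 for 5-HT1A; CHO for 5-HT1B, 5-HT1D), preincubated 30 min at 30 °C with compound in 20 mM HEPES pH 7.4, 3 mM MgCl2, 100 mM NaCl, 10 μM GDP, 0.2 mM ascorbate. 100 pM [35S]-GTPγS added, 30 min more at 30 °C; nonspecific with 20 μM GTPγS; filtration and scintillation counting.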

[2] = target: T2, 5-hydroxytryptamine receptor 1A (Homo sapiens, UniProt P08908); experiment: Displacement of [3H]WAY100635 from human recombinant 5-HT1A receptor expressed in CHO cells; type: cell-based
T2 sequence (P08908 whole entry): T1 sequence (whole entry)

[3] = target: Voltage-gated inwardly rectifying potassium channel KCNH2 (Homo sapiens, UniProt Q12809); experiment: Displacement of [3H]dofetilide from human ERG by SPA
Sequence of Voltage-gated inwardly rectifying potassium channel KCNH2 (Q12809 whole entry): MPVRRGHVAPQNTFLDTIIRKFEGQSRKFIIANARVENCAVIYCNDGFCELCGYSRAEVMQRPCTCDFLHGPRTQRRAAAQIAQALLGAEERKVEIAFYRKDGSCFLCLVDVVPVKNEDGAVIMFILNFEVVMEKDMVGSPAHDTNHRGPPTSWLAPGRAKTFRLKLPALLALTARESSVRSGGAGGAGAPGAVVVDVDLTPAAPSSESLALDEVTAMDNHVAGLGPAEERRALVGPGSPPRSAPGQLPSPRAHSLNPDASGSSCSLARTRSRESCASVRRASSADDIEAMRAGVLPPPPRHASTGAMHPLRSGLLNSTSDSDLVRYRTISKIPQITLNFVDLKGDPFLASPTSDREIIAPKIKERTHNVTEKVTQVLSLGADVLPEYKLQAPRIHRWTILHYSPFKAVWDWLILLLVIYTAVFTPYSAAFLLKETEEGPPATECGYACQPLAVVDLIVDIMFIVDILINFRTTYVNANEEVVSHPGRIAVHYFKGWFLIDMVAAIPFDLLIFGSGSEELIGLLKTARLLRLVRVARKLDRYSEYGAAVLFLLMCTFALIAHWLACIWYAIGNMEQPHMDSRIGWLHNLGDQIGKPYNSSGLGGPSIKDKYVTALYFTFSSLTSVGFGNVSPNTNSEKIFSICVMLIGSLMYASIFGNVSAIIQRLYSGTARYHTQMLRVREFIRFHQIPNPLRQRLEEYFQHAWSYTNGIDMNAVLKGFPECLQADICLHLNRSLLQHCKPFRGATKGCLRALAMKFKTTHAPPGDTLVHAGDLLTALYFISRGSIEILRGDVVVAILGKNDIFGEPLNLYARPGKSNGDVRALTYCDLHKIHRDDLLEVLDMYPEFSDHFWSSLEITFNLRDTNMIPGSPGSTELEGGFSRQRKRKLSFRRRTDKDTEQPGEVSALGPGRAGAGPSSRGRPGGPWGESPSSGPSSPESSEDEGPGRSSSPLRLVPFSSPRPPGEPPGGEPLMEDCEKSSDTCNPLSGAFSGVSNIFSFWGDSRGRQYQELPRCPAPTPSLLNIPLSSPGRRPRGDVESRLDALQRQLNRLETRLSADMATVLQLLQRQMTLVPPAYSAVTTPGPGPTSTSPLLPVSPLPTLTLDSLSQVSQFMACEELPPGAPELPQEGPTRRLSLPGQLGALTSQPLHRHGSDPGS

[4] = target: 5-hydroxytryptamine receptor 6 (Homo sapiens, UniProt P50406); experiment: Binding affinity to human recombinant 5-HT6 receptor by radioligand displacement assay
Sequence of 5-hydroxytryptamine receptor 6 (P50406 whole entry): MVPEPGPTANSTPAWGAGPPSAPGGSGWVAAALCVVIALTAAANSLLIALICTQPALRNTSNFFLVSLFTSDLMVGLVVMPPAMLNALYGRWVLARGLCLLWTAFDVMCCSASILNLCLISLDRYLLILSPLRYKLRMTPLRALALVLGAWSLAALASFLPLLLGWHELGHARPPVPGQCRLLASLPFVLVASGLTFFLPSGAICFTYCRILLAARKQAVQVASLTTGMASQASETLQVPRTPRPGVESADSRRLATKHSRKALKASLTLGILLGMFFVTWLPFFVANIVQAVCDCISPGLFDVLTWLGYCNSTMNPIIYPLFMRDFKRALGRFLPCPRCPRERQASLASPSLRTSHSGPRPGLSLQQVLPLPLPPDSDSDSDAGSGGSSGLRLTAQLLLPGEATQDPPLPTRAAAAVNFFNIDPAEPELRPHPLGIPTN

[5] = target: T3, 5-hydroxytryptamine receptor 1D (Homo sapiens, UniProt P28221); experiment: Inverse agonist activity at human recombinant 5-HT1D receptor expressed in CHO cells by [S35]GTPgammaS binding assay; type: functional, cell-based; in short: as §1
T3 sequence (P28221 whole entry): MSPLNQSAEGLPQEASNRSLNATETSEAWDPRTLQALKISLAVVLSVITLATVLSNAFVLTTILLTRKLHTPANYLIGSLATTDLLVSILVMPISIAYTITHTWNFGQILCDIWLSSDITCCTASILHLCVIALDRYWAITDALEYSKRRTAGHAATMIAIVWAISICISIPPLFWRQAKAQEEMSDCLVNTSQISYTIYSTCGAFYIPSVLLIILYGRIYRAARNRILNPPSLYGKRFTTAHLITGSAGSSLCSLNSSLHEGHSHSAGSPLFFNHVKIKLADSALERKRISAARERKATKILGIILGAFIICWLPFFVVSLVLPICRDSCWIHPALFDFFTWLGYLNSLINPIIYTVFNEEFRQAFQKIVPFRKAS

[6] = target: D(2) dopamine receptor (Homo sapiens, UniProt P14416); experiment: Binding affinity to human recombinant dopamine D2 receptor by radioligand displacement assay
Sequence of D(2) dopamine receptor (P14416 whole entry): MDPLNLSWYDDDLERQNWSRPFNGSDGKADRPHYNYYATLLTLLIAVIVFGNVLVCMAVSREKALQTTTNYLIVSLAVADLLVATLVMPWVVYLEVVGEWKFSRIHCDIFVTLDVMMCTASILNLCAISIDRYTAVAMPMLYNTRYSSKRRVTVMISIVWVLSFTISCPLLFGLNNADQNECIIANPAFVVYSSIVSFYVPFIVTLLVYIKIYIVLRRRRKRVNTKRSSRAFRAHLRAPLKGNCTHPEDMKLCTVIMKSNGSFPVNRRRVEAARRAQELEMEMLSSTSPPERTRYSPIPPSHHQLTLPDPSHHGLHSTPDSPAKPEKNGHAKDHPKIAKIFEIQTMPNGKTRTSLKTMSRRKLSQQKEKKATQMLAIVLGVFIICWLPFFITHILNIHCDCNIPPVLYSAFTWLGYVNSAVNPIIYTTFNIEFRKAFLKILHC

[7] = target: T4, 5-hydroxytryptamine receptor 1B (Homo sapiens, UniProt P28222); experiment: Inverse agonist activity at human recombinant 5-HT1B receptor expressed in CHO cells by [S35]GTPgammaS binding assay; type: functional, cell-based; in short: as §1
T4 sequence (P28222 whole entry): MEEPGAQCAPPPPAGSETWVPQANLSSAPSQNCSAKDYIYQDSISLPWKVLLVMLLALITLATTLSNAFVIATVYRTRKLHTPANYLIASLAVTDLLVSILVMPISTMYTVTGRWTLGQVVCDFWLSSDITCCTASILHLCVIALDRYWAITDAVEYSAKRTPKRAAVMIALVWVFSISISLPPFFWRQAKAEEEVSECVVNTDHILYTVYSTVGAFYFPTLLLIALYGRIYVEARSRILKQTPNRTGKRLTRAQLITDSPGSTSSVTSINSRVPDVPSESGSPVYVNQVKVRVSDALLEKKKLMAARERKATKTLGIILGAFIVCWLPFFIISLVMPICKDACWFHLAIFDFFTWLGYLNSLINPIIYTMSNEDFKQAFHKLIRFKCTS

[8] = target: 5-hydroxytryptamine receptor 2B (Homo sapiens, UniProt P41595); experiment: Binding affinity to human recombinant 5-HT2B receptor by radioligand displacement assay
Sequence of 5-hydroxytryptamine receptor 2B (P41595 whole entry): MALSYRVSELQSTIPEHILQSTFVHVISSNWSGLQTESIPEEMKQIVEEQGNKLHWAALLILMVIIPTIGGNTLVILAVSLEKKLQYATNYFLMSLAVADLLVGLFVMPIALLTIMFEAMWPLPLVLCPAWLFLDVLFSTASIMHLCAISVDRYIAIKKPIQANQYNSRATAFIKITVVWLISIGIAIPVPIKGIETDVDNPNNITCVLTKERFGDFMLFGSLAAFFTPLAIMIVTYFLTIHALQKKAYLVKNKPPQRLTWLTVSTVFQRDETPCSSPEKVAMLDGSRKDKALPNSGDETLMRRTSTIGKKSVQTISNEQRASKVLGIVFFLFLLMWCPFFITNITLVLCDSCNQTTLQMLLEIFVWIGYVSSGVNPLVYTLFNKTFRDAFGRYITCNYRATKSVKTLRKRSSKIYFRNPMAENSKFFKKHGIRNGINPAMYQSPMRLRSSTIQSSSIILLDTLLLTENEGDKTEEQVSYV

[9] = target: 5-hydroxytryptamine receptor 2A (Homo sapiens, UniProt P28223); experiment: Binding affinity to human recombinant 5-HT2A receptor by radioligand displacement assay
Sequence of 5-hydroxytryptamine receptor 2A (P28223 whole entry): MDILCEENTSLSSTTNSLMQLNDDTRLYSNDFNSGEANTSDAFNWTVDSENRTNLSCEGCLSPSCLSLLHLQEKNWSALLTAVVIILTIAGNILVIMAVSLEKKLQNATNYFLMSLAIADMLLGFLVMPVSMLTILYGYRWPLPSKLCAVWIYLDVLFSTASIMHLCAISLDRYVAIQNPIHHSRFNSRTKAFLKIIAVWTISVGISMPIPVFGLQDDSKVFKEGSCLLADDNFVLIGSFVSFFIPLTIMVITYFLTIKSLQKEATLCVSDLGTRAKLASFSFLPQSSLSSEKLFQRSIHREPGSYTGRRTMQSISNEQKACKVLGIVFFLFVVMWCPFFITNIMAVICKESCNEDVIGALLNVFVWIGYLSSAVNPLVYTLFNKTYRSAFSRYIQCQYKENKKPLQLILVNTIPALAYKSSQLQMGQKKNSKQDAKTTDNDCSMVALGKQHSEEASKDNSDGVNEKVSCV

[10] = target: D(3) dopamine receptor (Homo sapiens, UniProt P35462); experiment: Binding affinity to human recombinant dopamine D3 receptor by radioligand displacement assay
Sequence of D(3) dopamine receptor (P35462 whole entry): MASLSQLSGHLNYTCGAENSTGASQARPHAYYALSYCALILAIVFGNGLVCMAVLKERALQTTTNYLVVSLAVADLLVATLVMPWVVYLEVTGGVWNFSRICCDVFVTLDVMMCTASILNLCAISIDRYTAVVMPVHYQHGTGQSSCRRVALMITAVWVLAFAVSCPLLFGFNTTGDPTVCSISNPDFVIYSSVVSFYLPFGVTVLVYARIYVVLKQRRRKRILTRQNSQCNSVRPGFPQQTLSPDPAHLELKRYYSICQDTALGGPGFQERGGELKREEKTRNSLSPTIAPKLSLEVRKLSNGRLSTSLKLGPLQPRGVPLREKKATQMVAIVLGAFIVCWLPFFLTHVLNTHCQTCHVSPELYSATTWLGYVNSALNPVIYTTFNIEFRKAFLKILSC

[11] = target: T5, 5-hydroxytryptamine receptor 2C (Homo sapiens, UniProt P28335); experiment: Binding affinity to human recombinant 5-HT2C receptor by radioligand displacement assay
T5 sequence (P28335 whole entry): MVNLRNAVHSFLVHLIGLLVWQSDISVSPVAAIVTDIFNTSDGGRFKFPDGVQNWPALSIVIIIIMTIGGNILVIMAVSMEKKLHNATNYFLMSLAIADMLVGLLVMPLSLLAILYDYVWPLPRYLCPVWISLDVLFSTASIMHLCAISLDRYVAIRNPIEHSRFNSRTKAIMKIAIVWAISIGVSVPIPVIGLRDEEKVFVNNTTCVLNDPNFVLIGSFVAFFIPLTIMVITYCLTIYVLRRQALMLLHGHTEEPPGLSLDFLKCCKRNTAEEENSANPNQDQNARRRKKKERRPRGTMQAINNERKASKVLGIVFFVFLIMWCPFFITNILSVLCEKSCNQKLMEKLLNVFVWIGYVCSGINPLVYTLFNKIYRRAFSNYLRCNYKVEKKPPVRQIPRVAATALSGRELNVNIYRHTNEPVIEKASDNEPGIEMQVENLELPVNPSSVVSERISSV

[12] = target: T4, 5-hydroxytryptamine receptor 1B; experiment: Displacement of [3H]5-HT from human recombinant 5-HT1B receptor expressed in CHO cells; type: cell-based
[13] = target: 5-hydroxytryptamine receptor 7 (Homo sapiens, UniProt P34969); experiment: Binding affinity to human recombinant 5-HT7 receptor by radioligand displacement assay
[14] = target: Sodium-dependent serotonin transporter (Rattus norvegicus, UniProt P31652); experiment: Inhibition of [3H]5-HT uptake at SERT in rat cortical synaptosomes; type: subcellular, Brain
Sequence of Sodium-dependent serotonin transporter (P31652 whole entry): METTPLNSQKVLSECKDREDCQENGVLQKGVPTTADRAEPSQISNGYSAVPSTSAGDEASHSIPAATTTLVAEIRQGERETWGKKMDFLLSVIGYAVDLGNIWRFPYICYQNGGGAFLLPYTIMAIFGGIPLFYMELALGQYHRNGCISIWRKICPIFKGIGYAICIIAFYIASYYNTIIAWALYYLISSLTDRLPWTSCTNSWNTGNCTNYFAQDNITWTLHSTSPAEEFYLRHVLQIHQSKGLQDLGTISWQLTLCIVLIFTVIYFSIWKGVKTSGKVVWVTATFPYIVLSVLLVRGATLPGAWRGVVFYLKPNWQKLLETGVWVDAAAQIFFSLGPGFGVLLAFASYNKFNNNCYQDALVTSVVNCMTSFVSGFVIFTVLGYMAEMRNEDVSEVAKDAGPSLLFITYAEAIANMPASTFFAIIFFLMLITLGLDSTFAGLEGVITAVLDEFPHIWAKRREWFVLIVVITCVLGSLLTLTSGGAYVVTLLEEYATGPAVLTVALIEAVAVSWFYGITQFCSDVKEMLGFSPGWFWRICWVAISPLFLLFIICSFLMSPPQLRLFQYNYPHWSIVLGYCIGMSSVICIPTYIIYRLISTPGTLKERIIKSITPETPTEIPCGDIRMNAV

[15] = target: T3, 5-hydroxytryptamine receptor 1D; experiment: Displacement of [3H]5-HT from human recombinant 5-HT1D receptor expressed in CHO cells; type: cell-based
[16] = target: T1, 5-hydroxytryptamine receptor 1A (Homo sapiens); experiment: Intrinsic activity at human recombinant 5-HT1A receptor expressed in HEK293 cells by [S35]GTPgammaS binding assay relative to 5-HT; type: functional, cell-based; in short: as §1
[17] = target: T4, 5-hydroxytryptamine receptor 1B; experiment: Intrinsic activity at human recombinant 5-HT1B receptor expressed in CHO cells by [S35]GTPgammaS binding assay relative to 5-HT; type: functional, cell-based; in short: as §1
[18] = system: Rattus norvegicus; experiment: Inhibition of 8-OH-DPAT-induced hyperlocomotory activity in Sprague-Dawley rat administered orally 60 mins before 8-OH-DPATchallenge; type: functional; conditions: for ED50: po
In short: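 Male Sprague-Dawley rats (250–350 g) dosed orally (5 mL/kg) at 0.03, 0.1 or 0.3 mg/kg or vehicle, 60 min before sc 8-OH-DPAT 0.2 mg/kg (2 mL/kg). Total distance travelled recorded by infrared sensors over 30 min immediately after; 8–9 rats per group.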

[19] = Clearance in Sprague-Dawley rat at 0.5 mg/kg, iv after 24 hrs; type: ADME, organism-based; design: dose 0.5 mg/kg, route intravenous; conditions: in vivo
In short: (§2)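 Male Sprague-Dawley rats given 0.5 mg/kg iv (2 mL/kg, 2.5% DMSO in glucosate solution), n=3, cassette dosing; blood collected at intervals up to 24 h, protein precipitation and LC-MS/MS quantification.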

[20] = Solubility of the compound in simulated gastric fluid at pH 1.2 at 25 degC; type: physicochemical
[21] = Solubility of the compound in fed state simulated intestinal fluid at pH 5.5 at 25 degC; type: physicochemical
In short: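 Solubility determined at 25 °C in fed state simulated intestinal fluid at pH 5.5.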

[22] = Half life in Sprague-Dawley rat at 0.5 mg/kg, iv after 24 hrs; type: ADME, organism-based; design: dose 0.5 mg/kg, route intravenous; conditions: in vivo; in short: as §2
[23] = Oral bioavailability in Sprague-Dawley rat at 1 mg/kg, po after 24 hrs; type: ADME, organism-based; conditions: in vivo
In short: (§3)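 Male Sprague-Dawley rats dosed po at 1 mg/kg (10 mL/kg, 1% DMSO in aqueous 0.5% methocel), n=3, as a cassette with other compounds; blood sampled at intervals up to 24 h and analysed by protein precipitation then LC-MS/MS.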

[24] = Solubility of the compound in water; type: physicochemical
In short: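 Measured on the dihydrochloride salt form, dissolved in water.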

[25] = Cmax in Sprague-Dawley rat at 1 mg/kg, po after 24 hrs; type: ADME, organism-based; design: dose 1 mg/kg, route oral; conditions: in vivo; in short: as §3
[26] = Ratio of drug level in brain to blood in Sprague-Dawley rat after 1 hr; type: ADME, tissue-based; conditions: read-out: BBR
In short: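 Male Sprague-Dawley rats dosed iv at 0.5 mg/kg (2.5% DMSO in glucosate), n=3, as a cassette. At 1 h, CO2 anaesthesia, blood taken by heart puncture and brain removed. Both matrices analysed by protein precipitation and LC-MS/MS.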

[27] = AUC (0 to infinity) in Sprague-Dawley rat at 1 mg/kg, po after 24 hrs; type: ADME, organism-based; design: time infinity, dose 1 mg/kg, route oral; conditions: plasma; in short: as §3
[28] = in vivo; conditions: dog, plasma, po, 10 mg/kg
[29] = in vivo; conditions: dog, po, 10 mg/kg
[30] = Half life in cynomolgus monkey at 1 mg/kg, iv; conditions: in vivo
[31] = in vivo; conditions: dog, po, 1 mg/kg
[32] = Half life in dog at 0.5 mg/kg, iv; conditions: in vivo
[33] = Clearance in cynomolgus monkey at 1 mg/kg, iv; conditions: in vivo
[34] = Clearance in dog at 0.5 mg/kg, iv; conditions: in vivo
[35] = in vivo; conditions: cynomolgus monkey, po, 10 mg/kg
[36] = in vivo; conditions: cynomolgus monkey, po, 10 mg/kg; remark: listed apart in the source
[37] = in vivo; conditions: cynomolgus monkey, plasma, po, 10 mg/kg

Compound | Ki [3] [nM] | Ki [4] [nM] | Activity [5] | Ki [6] [nM] | Ki [8] [nM] | Ki [9] [nM] | Ki [10] [nM] | Ki [11] [nM] | Ki [13] [nM] | Ki [14] [nM] | clearance [19] [mL/min/kg] | solubility [20] [µg/mL] | solubility [21] [µg/mL] | half-life [22] [h] | bioavailability [23] [%] | solubility [24] [µg/mL] | Cmax [25] [ng/mL] | Kp at 1 h [26] | ED50 [18] [mg/kg] | AUC(0-inf) [27] [ng·h/mL] | other results
Cc1ccc2c(N3CCN(CCc4cccc(NC(=O)c5ccccc5)c4)CC3)cccc2n1 | 50.1 | > 1000 | Active | 398 | 126 | 79.4 | 100 | 794 | 79.4 | 2000 |  |  |  |  |  |  |  |  |  |  | Activity [1]: Active; Ki [2]: 1 nM; Activity [7]: Active; Ki [12]: 2.51 nM; Ki [15]: 0.316 nM
CC(=O)Nc1cccc(CCN2CCN(c3cccc4nc(C)ccc34)CC2)c1 |  |  | Active |  |  |  |  |  |  |  |  |  |  |  |  |  |  |  |  |  | Intrinsic activity [16]: 0; Intrinsic activity [17]: 0; inhibition [18]: Dose-dependent effect
CC(=O)Nc1cccc(CCN2CCN(c3cccc4nc(C)ccc34)CC2)c1.Cl.Cl |  |  |  |  |  |  |  |  |  |  | 10 | > 10000 | 5000 | 4.6 | 51 | > 10000 | 98 | 0.7 | 0.09 | 893 | 
Cc1ccc2c(N3CCN(CCc4cccc(N5CCOC5=O)c4)CC3)cccc2n1 | 2000 | 3160 | Active | 794 | 1260 | 794 | 200 | > 5010 | 501 | 501 |  |  |  |  |  |  |  |  |  |  | Intrinsic activity [16]: 0; Intrinsic activity [17]: 0; Ki [15]: 0.158 nM
Cc1ccc2c(N3CCN(CCc4cccc(NS(C)(=O)=O)c4)CC3)cccc2n1.Cl.Cl |  |  |  |  |  |  |  |  |  |  | 7 | > 10000 | 600 | 3.9 | 56 | > 10000 | 243 | 0.5 | 1 | 1450 | 
Cc1ccc2c(N3CCN(CCc4cccc(N5CCNC5=O)c4)CC3)cccc2n1.Cl.Cl |  |  |  |  |  |  |  |  |  |  | 11 | > 10000 | 500 | 3.2 | 58 | > 10000 | 122 | 0.5 | 0.03 | 889 | AUC(0-inf) [28]: 2550 ng·h/mL; Cmax [29]: 1300 ng/mL; half-life [30]: 5.3 h; bioavailability [31]: 6%; half-life [32]: 0.8 h; clearance [33]: 25 mL/min/kg; clearance [34]: 60 mL/min/kg; bioavailability [35]: 63%; Cmax [36]: 1390 ng/mL; AUC(0-inf) [37]: 4220 ng·h/mL
